# PAFAH1B2 FP inh: inhibitors of human PAFAH1B2. recombinant PAFAH1B2, FP-rhodamine activity probe, fluorescence polarization. inhibition, % at 3.39 µM. actives 1.2% (n = 340,000). AID 492953;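 active means inhibition above the mean of all tested compounds plus 3 SD, cut at about 24% in these data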;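 further: 0% = enzyme with DMSO and 100% = wells lacking PAFAH1B2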
# Target sequence (P68402 whole entry, looked up): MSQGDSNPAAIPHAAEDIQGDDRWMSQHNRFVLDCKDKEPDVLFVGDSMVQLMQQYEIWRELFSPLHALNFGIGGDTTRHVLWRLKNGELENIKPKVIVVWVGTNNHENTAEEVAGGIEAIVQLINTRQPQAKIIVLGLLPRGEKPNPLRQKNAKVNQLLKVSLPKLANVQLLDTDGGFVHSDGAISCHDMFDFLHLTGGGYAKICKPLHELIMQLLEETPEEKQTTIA
# PAFAH1B3 FP inh: blocks human PAF acetylhydrolase 1B catalytic subunit 3. Q15102. recombinant PAFAH1B3, FP-rhodamine probe, fluorescence polarization. inhibition, % at 3.39 µM. actives 0.28% (n = 340,000). AID 492972;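 active means inhibition above the screen-wide average of all tested compounds plus 3 SD, cut at about 25% in these data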;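 further: 0% = enzyme with DMSO only and 100% = wells lacking PAFAH1B3 protein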
# IMP-1 inh: blocks Pseudomonas aeruginosa IMP-1 metallo-beta-lactamase; purified IMP-1, nitrocefin hydrolysis, epi-absorbance fluorescence; inhibition, % at 5.6 µM; actives 0.45% (n = 290,000);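 active means inhibition above the mean plus 3 SD of all compounds in the same screening run, cut at about 4.5% in these data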;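 further: 0% = IMP-1 with DMSO and 100% = DMSO wells lacking enzyme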
#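 Assay system: purified IMP-1; Quantity: IMP-1 0.2 nM before substrate addition; Medium: HEPES buffer pH 7.1 with ZnSO4 and Brij 35; Incubation: 15 min enzyme–compound preincubation, then 25 min nitrocefin reaction, 25 °C; Signal: fluorescence quenching readout, ex 480/em 530 nm; Controls: DMSO with and without IMP-1; Repeats: singlicate testing.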
# pPAFAH FP inh: pPAFAH (human) enzyme inhibition; recombinant pPAFAH, FP-rhodamine probe fluorescence polarization; inhibition, % at 3.39 µM; actives 1.5% (n = 330,000); AID 463082;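 active means inhibition above the mean inhibition across the screen plus 3 SD, cut at about 25% in these data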;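 further: inhibitors block binding of the rhodamine activity-based probe so polarization drops; 0% = enzyme with DMSO and 100% = wells lacking pPAFAH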
# Target sequence (Q13093 whole entry, looked up): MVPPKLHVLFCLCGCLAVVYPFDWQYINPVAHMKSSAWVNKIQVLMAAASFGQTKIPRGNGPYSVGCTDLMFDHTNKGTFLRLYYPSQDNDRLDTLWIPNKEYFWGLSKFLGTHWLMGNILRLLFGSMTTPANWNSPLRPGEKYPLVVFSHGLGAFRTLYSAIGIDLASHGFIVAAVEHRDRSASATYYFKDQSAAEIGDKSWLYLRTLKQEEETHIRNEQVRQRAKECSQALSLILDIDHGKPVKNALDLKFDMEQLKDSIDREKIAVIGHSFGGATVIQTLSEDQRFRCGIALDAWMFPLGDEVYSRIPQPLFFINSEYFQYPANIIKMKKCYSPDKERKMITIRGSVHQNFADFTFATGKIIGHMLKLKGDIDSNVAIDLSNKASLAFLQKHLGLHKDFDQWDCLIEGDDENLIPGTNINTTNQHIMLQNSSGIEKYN
# VIM-2 inhibitor: inhibitors of Pseudomonas aeruginosa VIM-2 metallo-beta-lactamase; actives 0.89% (n = 290,000); purified VIM-2, nitrocefin hydrolysis, epi-absorbance fluorescence; inhibition, % at 5.6 µM;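 active means inhibition above the mean of all tested compounds plus 3 SD, cutoff set per screening run, cut at about 7.5% in these data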;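 further: red hydrolysis product quenches plate fluorescence so inhibitors raise well fluorescence; 0% = enzyme with DMSO and 100% = DMSO without enzyme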
# PAFAH2 inh: PAFAH2 (human) inhibition. recombinant PAFAH2, FP-rhodamine activity probe, fluorescence polarization. actives 0.99% (n = 340,000). Q99487. AID 492956. inhibition, % at 3.39 µM;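 active means inhibition above the mean over all tested compounds plus 3 SD, cut at about 30% in these data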;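 further: inhibitors block probe labeling of enzyme so polarization drops; 0% = enzyme with DMSO and 100% = wells lacking PAFAH2 protein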
# Starred values were filed as active, the others as inactive; x = not tested or not shown. Compounds with a hit are over-represented: about 3.6% of the library has one in this group of screens.
SMILES,PAFAH1B2 FP inh,PAFAH1B3 FP inh,IMP-1 inh,pPAFAH FP inh,VIM-2 inhibitor,PAFAH2 inh
COc1ccc(NC(=O)Nc2cccc3c2O[C@H](CN(C)C(=O)Nc2ccc(C(F)(F)F)cc2)[C@@H](C)CN([C@H](C)CO)C3=O)cc1,68.4*,2.7,x,-2.1,x,-7.8
Clc1ccc2c(N/N=C/c3ccc(Br)cc3)ccnc2c1,0.3,1.9,-3.1,-2.7,-2.0,7.1
CN1/C(=C\C(=O)COC(=O)c2ccc(O)c(O)c2)C(C)(C)c2ccccc21,x,x,-3.4,32.4*,-3.5,x
CC(OC(=O)CN1C(=O)c2ccccc2C1=O)C(=O)N(C)c1ccccc1 (configuration not stated),0.8,4.4,x,-1.5,x,1.3
O=C(CCCN1C(=O)/C(=C\c2cccs2)SC1=S)Nc1ccc(O)cc1C(=O)O,43.9*,5.1,-1.6,25.3*,1.7,13.2
COc1ccc2cc3c(N)c(C(=O)NCc4ccco4)sc3nc2c1,-1.0,1.1,-2.4,8.3,-0.1,10.4
COc1ccc(OC)c(NC(=O)CN2CCC(C(=O)c3ccc(C)cc3)CC2)c1,0.0,7.4,-1.4,28.7*,-3.3,-7.2
COc1cc(C(=O)NCc2ncccc2C)ccc1OC1CCN(C(C)=O)CC1,-1.0,6.4,-0.8,0.6,-1.4,1.4
O=C(NNC(=O)C1C2C=CC(C2)C1C(=O)O)c1cc(Cl)ccc1O (configuration not stated),6.6,6.0,-2.5,x,-6.8,2.9
S=C(NCc1ccccn1)Nc1cccc(Cl)c1,9.4,6.1,-4.3,2.5,-1.9,2.1
N#C/C(=C(/O)CCl)c1nc2c(s1)CCc1ccccc1-2,1.5,-1.6,-4.8,20.9,1.3,30.2*
O=C(CSc1ccccc1)NCCCc1ccccc1,6.5,7.2,-4.4,-2.5,-3.8,-2.6
CCOC(=O)c1ccc(NC(=O)C2(c3ccccc3)CCCC2)cc1,14.1,-1.2,-3.2,-11.8,-2.4,-1.7
CN(CCc1ccccc1)C(=O)CCc1nnc(Cc2ccc3c(c2)OCO3)o1,1.7,1.3,-3.3,0.8,-0.4,-6.4
O=C(Cn1ccccc1=O)NCc1ccc(F)cc1,2.0,-8.2,-1.6,33.3*,0.5,-1.4
Cc1cc(N2CCN(c3ccccc3)CC2)n2c(n1)nc1ccccc12,0.6,-0.6,-3.6,5.6,10.9*,2.8
O=C(O)CCC(=O)N1CCN(c2nc(-c3ccccc3Cl)c3cc(Br)ccc3n2)CC1,-0.4,5.5,1.6,33.2*,1.4,8.3
CC(Oc1ccccc1Cl)C(=O)Nc1ccc(S(=O)(=O)Nc2nccs2)cc1 (configuration not stated),-3.5,1.3,x,4.2,x,5.9
CCOc1ccccc1Oc1c(C)oc2c(CN3CCN(CCO)CC3)c(O)ccc2c1=O,7.4,7.1,-0.5,0.8,-0.8,-3.5
Cc1ccc(NC(=O)CSCC(=O)NC2(C)CCS(=O)(=O)C2)cc1 (configuration not stated),3.0,3.7,x,3.6,x,-1.2
COc1cccc(N2C(=O)Nc3ccc(Br)cc3C2(O)C(=O)NCCCN(C)C)c1 (configuration not stated),7.0,6.6,-0.8,3.3,0.0,-1.9
CC(NC(=O)CSc1ncccc1C(=O)O)C1CC2CCC1C2 (configuration not stated),29.2*,0.0,-3.1,2.8,-0.4,8.1
CC1Cc2ccccc2N1C(=O)COC(=O)CSc1ccc(F)cc1 (configuration not stated),25.5*,-4.7,x,12.4,x,1.2
ON=C1c2cc(OCCN3CCCCC3)ccc2-c2ccc(OCCN3CCCCC3)cc21,1.4,-2.7,5.6*,-6.5,6.2,-3.1
CN(Cc1cccnc1)C(=O)c1cc(S(=O)(=O)Nc2ccccc2F)ccc1Cl,1.6,2.8,x,x,x,-1.0
SMILES,PAFAH1B2 FP inh,PAFAH1B3 FP inh,IMP-1 inh,pPAFAH FP inh,VIM-2 inhibitor,PAFAH2 inh
Cc1c(OC(C)C(=O)O)ccc2c3c(c(=O)oc12)CCCC3 (configuration not stated),6.1,2.4,-0.1,2.6,-2.0,7.1
Cc1c(OCC(=O)N2CCC(C(=O)O)CC2)ccc2c1oc(=O)c1ccccc12,10.6,12.6,-3.8,0.2,7.1,7.8
Cc1ccccc1NS(=O)(=O)c1ccc(NC(=O)c2ccco2)cc1,5.3,11.7,-6.7,29.3*,-5.5,-30.6
Cc1sc(-c2ccncc2)nc1OC(=O)c1ccc(Cl)cc1,3.1,-3.7,-0.9,4.0,-2.1,1.3
CC(=O)NNC(=O)c1sc(=S)n(C)c1C,-0.2,2.8,-2.4,0.3,-1.9,-0.1
CCOc1cc2c(cc1/C=C/C(=O)O)OC(C)C2 (configuration not stated),7.2,5.5,-0.6,-1.1,-0.8,-1.5
CCN1CCN(S(=O)(=O)c2ccc(Cl)c(C(=O)N(C)Cc3ccco3)c2)CC1,1.9,5.7,x,x,x,-1.7
COc1ccc(-c2cc(CCC(=O)N3CCN(c4cc(C)ccc4C)CC3)on2)cc1,-1.0,0.5,x,-1.3,x,1.1
COc1ccc(C2CC(c3ccccc3)=NN2c2ccc(Cl)c(C(=O)O)c2)cc1 (configuration not stated),1.3,9.7,0.4,34.0*,4.9,7.2
O=c1[nH]c(C(Cl)Cl)nc2sc3c(c12)CCN(Cc1ccccc1)C3,15.7,4.3,11.4*,19.1,3.3,12.7
Cc1ccc(S(=O)(=O)N2C(=S)SCC2(C)C)cc1,x,x,5.4*,x,-1.3,x
O=C(O)CN1C(=O)C2(OCCO2)c2cc(Br)ccc21,8.1,1.8,x,5.3,x,4.8
Cn1nnnc1Sc1ncnc2scc(-c3ccc(F)cc3)c12,-7.4,1.4,-2.3,28.7*,-3.3,-15.5
COCCCNC(=S)NNC(=O)c1csc(C)n1,1.7,1.2,8.7*,-0.6,-1.7,-5.3
CCOc1cc(NS(=O)(=O)c2ccccc2)c(OCC)cc1NC(=O)c1ccco1,2.4,6.6,-5.3,31.1*,-1.6,8.8
C=CCn1c(SCc2nc3sc(C(=O)O)c(C)c3c(=O)[nH]2)nnc1-c1ccc(C(C)(C)C)cc1,11.5,21.3,-3.6,26.1*,-4.3,5.3
CN(C(=S)Nc1cccnc1)c1ccc(O)cc1,-3.1,7.5,-1.3,29.0*,-1.5,4.2
CCCCOC(=O)Oc1ccc2c(=O)c(Oc3cccc(C)c3)coc2c1,2.6,1.3,-0.6,27.2*,0.9,18.5
CC1=C(C(=O)OCC(Br)(Br)Br)C(c2cccc([N+](=O)[O-])c2)NC(=O)N1CCCC(=O)O (configuration not stated),92.0*,-7.0,x,-3.1,x,-1.6
Cc1cc(NC(=O)CCC(=O)N(c2ccccc2)C2(C(=O)NC3CCCCC3)CCCC2)no1,26.0*,7.3,-4.1,5.2,-2.8,0.6
COc1ccc(CC(=O)Oc2ccc(C(C)C)cc2)cc1S(=O)(=O)N1CCOCC1,0.0,-0.3,x,7.9,x,-1.4
N#CC1=C(N)Oc2n[nH]c(-c3cccs3)c2C1c1cccs1 (configuration not stated),9.3,16.4,3.2,4.2,8.2*,7.2
